The source made the active and inactive calls. The calls are words filed in the database; no cut-off is given here.
What was measured:
[1] = Drug metabolism in human intestine microsomes assessed as psilocin formation at 2.5 uM after 120 mins by LC-MS analysis; type: ADME, Microsome; details: 2 h
In short: (§1)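 2.5 μM compound in 50 mM potassium phosphate pH 7.4 with 3 mM MgCl2, 1 mM EDTA and an NADPH regenerating system. Incubated at 37 °C with human liver or intestinal S9 or microsomes (400 μg/mL protein) or 10% human AB serum. Acetonitrile quench, then LC-MS; psilocin concentration read at 120 min.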

[2] = Metabolic stability in human intestine microsomes assessed as half life at 2.5 uM measured upto 120 mins in presence of NADPH by LC-MS analysis; type: ADME, Microsome; details: 2 h
In short: (§2)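 2.5 μM compound at 37 °C in 50 mM potassium phosphate pH 7.4 with 3 mM MgCl2, 1 mM EDTA and an NADPH regenerating system. […] Sampled at 0–120 min in 20-min steps, acetonitrile quench, LC-MS of parent. T1/2 from one-phase exponential decay fit.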

[3] = Drug metabolism in human liver microsomes assessed as psilocin formation at 2.5 uM after 120 mins by LC-MS analysis; type: ADME, Microsome; details: 2 h; in short: as §1
[4] = Drug metabolism in human liver S9 fraction assessed as psilocin formation at 2.5 uM after 120 mins by LC-MS analysis; type: ADME, subcellular; details: s9, 2 h; in short: as §1
[5] = Drug metabolism in human serum assessed as psilocin formation at 2.5 uM after 120 mins by LC-MS analysis; type: ADME, cell-free; details: 2 h; in short: as §1
[6] = Drug metabolism in human intestine S9 fraction assessed as psilocin formation at 2.5 uM after 120 mins by LC-MS analysis; type: ADME, subcellular; details: s9, 2 h; in short: as §1
[7] = Metabolic stability in human liver microsomes assessed as half life at 2.5 uM measured upto 120 mins in presence of NADPH by LC-MS analysis; type: ADME, Microsome; details: microsomes, 2 h, 2.5 µM; in short: as §2
[8] = Drug metabolism in po dosed C57BL/6 mouse assessed as psilocin formation measured upto 24 hrs by LC-MS analysis; type: ADME, organism-based; details: in vivo, dose 1-10 mg/kg
[9] = Metabolic stability in human intestine S9 fraction assessed as half life at 2.5 uM measured upto 120 mins in presence of NADPH by LC-MS analysis; type: ADME, subcellular; details: s9, 2 h; in short: as §2
[10] = Drug metabolism in C57BL/6 mouse assessed as psilocin formation at 10 mg/kg, po measured after 8 hrs by LC-MS analysis; type: ADME, organism-based; details: in vivo
[11] = Metabolic stability in human liver S9 fraction assessed as half life at 2.5 uM measured upto 120 mins in presence of NADPH by LC-MS analysis; type: ADME, subcellular; details: s9, 2 h, 2.5 µM; in short: as §2
[12] = Metabolic stability in human serum assessed as half life at 2.5 uM measured upto 120 mins in presence of NADPH by LC-MS analysis; type: ADME, cell-free; details: 2 h; in short: as §2
Mus musculus = assay: Psychedelic activity in mouse assessed as head-twitch response at 1 mg/kg, po measured after 15 to 30 mins; type: functional, organism-based; details: time 15-30 min
In short: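 C57BL/6 mice, singly housed for 2 days, with 30-min predose chamber acclimation. Single oral 1 mg/kg dose from 100 mM DMSO stock diluted in 0.9% saline; vehicle 1% DMSO in saline. Video-recorded after dosing; head twitches scored blind per 15-min interval (reference time course) or for the 15–30 min window. n = 2–4; one-way ANOVA.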

Compound | Drug metabolism [1] [µM] | t1/2 [2] [min] | Drug metabolism [3] [µM] | Drug metabolism [4] [µM] | Drug metabolism [5] [µM] | Drug metabolism [6] [µM] | t1/2 [7] [min] | Drug metabolism [8] | t1/2 [9] [min] | Drug metabolism [10] | t1/2 [11] [min] | t1/2 [12] [min] | Activity (Mus musculus)
CC(C)[Si](Oc1cccc2[nH]cc(CCN(C)C)c12)(C(C)C)C(C)C | 0 | 27 | 0 | 0 | 0.142 | 0 | 104 | Dose-Dependent Effect | 57 | Metabolite_Notdetected | 96 |  | 
CN(C)CCc1c[nH]c2cccc(OP(=O)(Oc3ccccc3)Oc3ccccc3)c12 | 0.076 | 28 | 0 | 0.073 | 0.069 | 0 | 43 | Dose-Dependent Effect | 52 | Metabolite_Notdetected | 96 |  | 
CCOC(=O)[C@@H](C)NP(=O)(Oc1ccccc1)Oc1cccc2c1c(CCN(C)C)cn2[Si](C(C)C)(C(C)C)C(C)C (stereo not given in full) | 0 | 29 | 0.324 | 0.153 | 0 | 0.47 | 22 |  | 39 |  | 26 | 145 | 
CC(C)[Si](C(C)C)(C(C)C)n1cc(CCN(C)C)c2c(OCc3ccc(F)cc3)cccc21 | 0 | 50 | 0 | 0 | 0 | 0 | 27 |  | 64 |  | 60 |  | 
CN(C)CCc1c[nH]c2cccc(OP3(=O)OCC(C)(C)CO3)c12 | 0 |  | 0 | 0.011 | 0 | 0 |  |  |  |  |  |  | 
COCCOCCOCC(=O)Oc1cccc2[nH]cc(CCN(C)C)c12 | 0 | 60 | 0.494 | 0 | 0 | 0 | 5 |  | 72 |  | 16 | 0.8 | 
CCC(=O)Oc1cccc2c1c(CCN(C)C)cn2[Si](C(C)C)(C(C)C)C(C)C | 0.053 | 2 | 0.244 | 0.204 | 0 | 0 | 2 |  | 2 |  | 3 | 49 | 
CN(C)CCc1c[nH]c2cccc(OC(=O)OCC(Cl)(Cl)Cl)c12 | 0 | 150 | 0.057 | 0.133 | 0 | 0 | 277 |  | 221 |  |  | 182 | 
CC(C)OC(=O)OCOc1cccc2c1c(CCN(C)C)cn2COC(=O)OC(C)C | 0 | 894 | 0.056 | 0.186 | 0 | 0 | 104 | Dose-Dependent Effect | 266 | Metabolite_Notdetected | 293 | 3 | 
COC(=O)c1cccc(C(=O)Oc2cccc3[nH]cc(CCN(C)C)c23)c1 | 0.241 |  | 0.919 | 0.451 | 3.148 | 0.166 | 22 |  |  |  | 33 | 33 | 
CN(C)CCc1c[nH]c2cccc(OC(=O)c3cccc(C(=O)Oc4cccc5[nH]cc(CCN(C)C)c45)c3)c12 | 0 | 621 | 0 | 0 | 0 | 0 | 241 |  | 445 |  |  | 101 | 
CCC(=O)OCOc1cccc2c1c(CCN(C)C)cn2C(=O)CC | 0 | 22 | 0.001 | 0 | 0 | 0 | 13 |  | 52 |  | 16 | 0.8 | 
CC(C)[Si](C(C)C)(C(C)C)n1cc(CCN(C)C)c2c(OC(=O)c3ccc(Br)cc3)cccc21 | 0.887 | 11 | 1.659 | 0.656 | 0 | 0.195 | 25 |  | 16 |  | 15 |  | 
CN(C)CCc1c[nH]c2cccc(OC(=O)c3cccc4c3OCCO4)c12 | 0 | 113 | 0.329 | 0.145 | 0 | 0 | 390 | Dose-Dependent Effect |  | Metabolite_Notdetected | 529 |  | inactive
CN(C)CCc1c[nH]c2cccc(OC(=O)c3ccc(Br)cc3)c12 | 0.018 | 71 | 1.31 | 0.689 | 2.01 | 0 | 87 | Dose-Dependent Effect | 69 | Metabolite_Notdetected | 39 | 19 | 
CN(C)CCc1c[nH]c2cccc(O[Si](C)(C)C(C)(C)C)c12 | 0 |  | 0.012 | 0 | 0 | 0 | 347 | Dose-Dependent Effect |  | Metabolite_Notdetected | 191 |  | Active
CN(C)CCc1cn(C(=O)OCc2ccccc2)c2cccc(OC(=O)OCc3ccccc3)c12 | 0 | 13 | 0 | 0 | 0 | 0 | 52 | Dose-Dependent Effect | 16 | Metabolite_Notdetected | 22 | 0.8 | 
CN(C)CCc1c[nH]c2cccc(O[Si](c3ccccc3)(c3ccccc3)C(C)(C)C)c12 | 0 |  | 0 | 0 | 0 | 0 | 229 |  |  |  | 391 |  | 
CC(C)[Si](C(C)C)(C(C)C)n1cc(CCN(C)C)c2c(OC(=O)Sc3ccccc3)cccc21 | 0 | 13 | 0.206 | 0.133 | 0 | 0 | 9 |  | 24 |  | 7 | 32 | 
CC(C)[Si](C(C)C)(C(C)C)n1cc(CCN(C)C)c2c(OC(=O)OCC3CC3)cccc21 | 0.096 | 24 | 0.186 | 0.072 | 0 | 0.018 | 31 |  | 24 |  | 49 | 26 | 
